Experimental data published in ChEMBL document CHEMBL4007449, “Novel multi-substituted benzyl acridone derivatives as survivin inhibitors for hepatocellular carcinoma treatment” (Eur J Med Chem, 2017).
Activity calls are given as the source filed them. The calls are words filed in the database; no cut-off is given here.

Assays:
[1] = tested on: Mus musculus; assay: Toxicity in nude mouse ectopically xenografted with human HepG2 cells assessed as spleen weight index at 3 mg/kg, ip administered once in 2 days measured after 30 days (reference value: 0.002 to 0.0106); assay type: organism-based; settings: in vivo, 720 h
Method in brief: (§1)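 HepG2 cells implanted subcutaneously in the flanks of nude mice, randomised into groups of 5: blank, 5-FU (25 mg/kg) and test compound hydrochloride at 0.33 or 3 mg/kg, given i.p. once every 2 days. Tumour volume and body weight recorded every 2 days. Mice euthanised on day 30; tumours, liver and spleen weighed and organ indices calculated; tumour growth inhibition derived.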

[2] = tested on: Mus musculus; assay: Toxicity in nude mouse ectopically xenografted with human HepG2 cells assessed as effect on normal behavior at 0.33 to 3 mg/kg, ip administered once in 2 days measured up to 30 days post dose; assay type: organism-based; settings: in vivo; method in brief: as §1
[3] = tested on: Mus musculus; assay: Toxicity in nude mouse ectopically xenografted with human HepG2 cells assessed as spleen weight at 3 mg/kg, ip administered once in 2 days measured after 30 days (reference value: 0.071 to 0.248 g); assay type: organism-based; settings: in vivo, 720 h; method in brief: as §1
[4] = tested on: Mus musculus; assay: Toxicity in ip dosed nude mouse ectopically xenografted with human HepG2 cells assessed as increase in spleen weight administered once in 2 days measured after 30 days; assay type: organism-based; settings: in vivo, 720 h; method in brief: as §1
[5] = tested on: Mus musculus; assay: Toxicity in nude mouse ectopically xenografted with human HepG2 cells assessed as spleen weight index at 0.33 mg/kg, ip administered once in 2 days measured after 30 days (reference value: 0.002 to 0.0106); assay type: organism-based; settings: in vivo, 720 h; method in brief: as §1
[6] = tested on: Mus musculus; assay: Toxicity in nude mouse ectopically xenografted with human HepG2 cells assessed as body weight loss at 0.33 to 3 mg/kg, ip administered once in 2 days measured up to 30 days post dose; assay type: organism-based; settings: in vivo; method in brief: as §1
[7] = tested on: Mus musculus; assay: Toxicity in nude mouse ectopically xenografted with human HepG2 cells assessed as liver weight index at 0.33 mg/kg, ip administered once in 2 days measured after 30 days (reference value: 0.0009 to 0.0187); assay type: organism-based; settings: in vivo, 720 h; method in brief: as §1
[8] = tested on: Mus musculus; assay: Toxicity in nude mouse ectopically xenografted with human HepG2 cells assessed as effect on normal growth at 0.33 to 3 mg/kg, ip administered once in 2 days measured up to 30 days post dose; assay type: organism-based; settings: in vivo; method in brief: as §1
[9] = tested on: Mus musculus; assay: Toxicity in nude mouse ectopically xenografted with human HepG2 cells assessed as liver weight at 3 mg/kg, ip administered once in 2 days measured after 30 days (reference value: 0.069 to 0.434 g); assay type: organism-based; settings: in vivo, 720 h; method in brief: as §1
[10] = tested on: Mus musculus; assay: Toxicity in nude mouse ectopically xenografted with human HepG2 cells assessed as liver weight at 0.33 mg/kg, ip administered once in 2 days measured after 30 days (reference value: 0.069 to 0.434 g); assay type: organism-based; settings: in vivo, 720 h; method in brief: as §1
[11] = tested on: Mus musculus; assay: Toxicity in nude mouse ectopically xenografted with human HepG2 cells assessed as spleen weight at 0.33 mg/kg, ip administered once in 2 days measured after 30 days (reference value: 0.071 to 0.248 g); assay type: organism-based; settings: in vivo, 720 h; method in brief: as §1
[12] = tested on: Mus musculus; assay: Toxicity in nude mouse ectopically xenografted with human HepG2 cells assessed as liver weight index at 3 mg/kg, ip administered once in 2 days measured after 30 days (reference value: 0.0009 to 0.0187); assay type: organism-based; settings: in vivo, 720 h; method in brief: as §1
[13] = tested on: HepG2; assay: Antitumor activity against human HepG2 cells ectopically xenografted in nude mouse assessed as tumor growth inhibition at 3 mg/kg, ip administered once in 2 days measured after 30 days relative to control; assay type: functional; settings: read-out: TGI; method in brief: as §1
[14] = Antiproliferative activity against human QGY7701 cells after 48 hrs by MTT assay; assay type: cell-based; settings: QGY7701, 48 h
Method in brief: (§2)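 Cells grown in DMEM with 10% FBS at 37 °C, 5% CO2; seeded at 6 × 10^3 cells/well, allowed to attach 12 h, then exposed to compound at final 50, 25, 10, 1 and 0.1 µM for 48 h. MTT (5 mg/mL) added for 4 h, formazan dissolved in DMSO, absorbance read at 490 nm; IC50 taken from the resulting curve.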

[15] = tested on: HepG2; assay: Antiproliferative activity against human HepG2 cells after 48 hrs by MTT assay; assay type: functional, cell-based; settings: HepG2, 48 h; method in brief: as §2
[16] = tested on: MCF7; assay: Antiproliferative activity against human MCF7 cells after 48 hrs by MTT assay; assay type: functional, cell-based; settings: MCF7, 48 h; method in brief: as §2
[17] = Selectivity index, ratio of IC50 for human QGY7701 cells to IC50 for human HepG2 cells; assay type: functional
Method in brief: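 Ratio built from MTT IC50 values: QGY-7701 and HepG2 cells in DMEM/10% FBS, seeded at 6 × 10^3 cells/well, attached 12 h, treated 48 h at final 0.1–50 µM, MTT 4 h, DMSO solubilisation, absorbance at 490 nm.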

[18] = species: Homo sapiens; assay: Inhibition of recombinant human topoisomerase-2-mediated decatenation at 50 uM using kinetoplast DNA as substrate after 30 mins agarose gel electrophoresis method relative to control
Method in brief: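 Human Topo II decatenation run by a contract laboratory. Compound or 50% DMSO combined with reaction mix and diluted enzyme, incubated 35 ± 2 °C for 30 min, then stop buffer added. Products separated on 1% agarose, stained 10 min with 2.3 µg/ml ethidium bromide, destained 20 min, bands quantified densitometrically. Doxorubicin at 1 and 10 µM as positive controls, no-compound negative control; run in duplicate.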

[19] = species: Bos taurus; assay: Binding affinity to calf thymus DNA at 40 uM after 5 mins by UV absorbance spectrophotometric method; settings: in the assay text read “fluorescence spectroscopic method” for “UV absorbance spectrophotometric method”
Method in brief: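 Fluorescence emission titration on a spectrofluorometer in 5 mM Tris, 50 mM NaCl, pH 7.2. Compound fixed at 40 µM final; ct DNA added at 0, 8, 16, 24, 32, 40, 60, 80 and 120 µM final. DNA concentration set by UV using ε260 = 6600 M-1 cm-1. Excitation 280 nm; 5 min incubation before reading.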

[20] = tested on: HepG2; assay: Downregulation of Bcl2 expression in human HepG2 cells at 10 uM after 24 hrs by Western blot method; assay type: functional, cell-based
Method in brief: (§3)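 HepG2 cells in 6 cm dishes exposed to a range of concentrations (1–10 µM) for 24 h. Lysate protein measured by BCA, run on 12% SDS-PAGE and transferred to PVDF. Membrane blocked in 5% milk for 1 h, primary antibody overnight at 4 °C, bands imaged after antibody hybridisation.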

[21] = biological target: T1, DNA topoisomerase 1 (Homo sapiens) (UniProt P11387); assay: Inhibition of recombinant human topoisomerase-1-mediated relaxation of pBR322 DNA substrate after 30 mins agarose gel electrophoresis method
T1 sequence (whole entry): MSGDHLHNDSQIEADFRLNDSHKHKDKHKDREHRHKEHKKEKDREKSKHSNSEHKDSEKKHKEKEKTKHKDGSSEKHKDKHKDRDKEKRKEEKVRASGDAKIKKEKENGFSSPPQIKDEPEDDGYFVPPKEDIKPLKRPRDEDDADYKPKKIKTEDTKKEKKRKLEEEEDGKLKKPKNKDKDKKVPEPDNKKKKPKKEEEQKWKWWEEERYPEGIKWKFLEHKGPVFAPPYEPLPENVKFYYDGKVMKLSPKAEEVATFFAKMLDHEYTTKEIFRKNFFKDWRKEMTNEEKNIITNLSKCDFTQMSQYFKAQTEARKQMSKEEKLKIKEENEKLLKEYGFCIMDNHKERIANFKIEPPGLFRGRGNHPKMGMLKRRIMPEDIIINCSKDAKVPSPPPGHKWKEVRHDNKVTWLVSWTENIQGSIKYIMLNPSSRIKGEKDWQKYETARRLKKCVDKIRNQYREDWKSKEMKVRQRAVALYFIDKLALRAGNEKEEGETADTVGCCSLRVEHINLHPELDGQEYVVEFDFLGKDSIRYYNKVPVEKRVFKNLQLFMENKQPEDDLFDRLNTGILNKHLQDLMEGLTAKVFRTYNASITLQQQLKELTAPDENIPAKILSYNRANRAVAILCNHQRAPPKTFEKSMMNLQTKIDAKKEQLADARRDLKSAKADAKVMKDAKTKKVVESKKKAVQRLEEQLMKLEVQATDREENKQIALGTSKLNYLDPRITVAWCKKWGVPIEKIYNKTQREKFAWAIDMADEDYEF

[22] = tested on: HepG2; assay: Upregulation of cleaved PARP expression in human HepG2 cells up to 10 uM after 24 hrs by Western blot method; assay type: functional, cell-based; method in brief: as §3
[23] = tested on: HepG2; assay: Downregulation of survivin expression in human HepG2 cells after 24 hrs by Western blot method; assay type: functional, cell-based; method in brief: as §3
[24] = biological target: Baculoviral IAP repeat-containing protein 5 (Homo sapiens) (UniProt O15392); assay: Binding affinity to survivin (unknown origin) after 20 mins by spectrofluorimetric titration method
Method in brief: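 Intrinsic fluorescence titration of purified survivin (0.3 µM) in 10 mM PBS, pH 7.4, at 37 °C. Compound added to final 0–1.6 µM; 20 min incubation before recording emission spectra with excitation at 280 nm. Spectra compared with and without survivin.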

[25] = tested on: HepG2; assay: Upregulation of cleaved caspase-7 expression in human HepG2 cells at 10 uM after 24 hrs by Western blot method; assay type: functional, cell-based; method in brief: as §3
[26] = tested on: HepG2; assay: Antitumor activity against human HepG2 cells ectopically xenografted in nude mouse assessed as tumor growth inhibition at 25 mg/kg, ip administered once in 2 days measured after 30 days relative to control; assay type: functional; settings: read-out: TGI
[27] = tested on: Mus musculus; assay: Toxicity in nude mouse ectopically xenografted with human HepG2 cells assessed as liver weight at 25 mg/kg, ip administered once in 2 days measured after 30 days (reference value: 0.069 to 0.434 g); assay type: organism-based; settings: in vivo, 720 h
[28] = tested on: Mus musculus; assay: Toxicity in nude mouse ectopically xenografted with human HepG2 cells assessed as spleen weight at 25 mg/kg, ip administered once in 2 days measured after 30 days (reference value: 0.071 to 0.248 g); assay type: organism-based; settings: in vivo, 720 h
[29] = tested on: Mus musculus; assay: Toxicity in nude mouse ectopically xenografted with human HepG2 cells assessed as spleen weight index at 25 mg/kg, ip administered once in 2 days measured after 30 days (reference value: 0.002 to 0.0106); assay type: organism-based; settings: in vivo, 720 h
[30] = tested on: Mus musculus; assay: Toxicity in nude mouse ectopically xenografted with human HepG2 cells assessed as liver weight index at 25 mg/kg, ip administered once in 2 days measured after 30 days (reference value: 0.0009 to 0.0187); assay type: organism-based; settings: in vivo, 720 h
[31] = tested on: Mus musculus; assay: Toxicity in nude mouse ectopically xenografted with human HepG2 cells assessed as body weight loss at 25 mg/kg, ip administered once in 2 days measured after 10 days relative to control; assay type: organism-based; settings: in vivo, 240 h

Sequence of Baculoviral IAP repeat-containing protein 5 (Homo sapiens) (O15392 whole entry): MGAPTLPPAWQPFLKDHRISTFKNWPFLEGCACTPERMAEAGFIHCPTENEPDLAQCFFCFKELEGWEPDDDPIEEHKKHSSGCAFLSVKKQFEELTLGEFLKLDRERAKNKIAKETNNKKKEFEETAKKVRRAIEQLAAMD

SMILES: COc1ccc(CNc2ccc(C(=O)NCCCN(C)C)c3[nH]c4c([N+](=O)[O-])cccc4c(=O)c23)cc1.Cl
- Activity index [1]: 0.0042 to 0.0162
- Activity [2]: Non-Toxic
- Activity [3]: 0.084 to 0.344 g
- Activity [4]: Dose-dependent effect
- Activity index [5]: 0.0016 to 0.0113
- Activity [6]: Non-Toxic
- Activity index [7]: 0.0016 to 0.0217
- Activity [8]: Non-Toxic
- Activity [9]: 0.032 to 0.421 g
- Activity [10]: 0.04 to 0.441 g
- Activity [11]: 0.044 to 0.231 g
- Activity index [12]: 0.0025 to 0.0198
- inhibition in vivo at 3 mg/kg [13]: 54%

SMILES: COc1ccc(CNc2ccc(C(=O)NCCCN(C)C)c3[nH]c4c([N+](=O)[O-])cccc4c(=O)c23)cc1 [listing 1 of 2 here]
- IC50 [14]: 40.7 µM
- IC50 [15]: 3.56 µM
- IC50 [16]: 4.4 µM
- Ratio IC50 [17]: 11

SMILES: COc1ccc(CNc2ccc(C(=O)NCCCN(C)C)c3[nH]c4c([N+](=O)[O-])cccc4c(=O)c23)cc1 [listing 2 of 2 here]
- inhibition [18]: 10.9%
- Activity [19]: inactive
- Activity [20]: Active
- inhibition [21]: inactive
- Activity [22]: Active
- Activity [23]: Dose-dependent effect
- Activity [24]: Dose-dependent effect
- Activity [25]: Active

SMILES: O=c1[nH]cc(F)c(=O)[nH]1 [FLUOROURACIL]
- inhibition in vivo at 25 mg/kg [26]: 64%
- Activity [27]: 0.062 to 0.419 g
- Activity [28]: 0.091 to 0.26 g
- Activity index [29]: 0.005 to 0.0144
- Activity index [30]: 0.0034 to 0.0231
- Activity [31]: 30%
